Rows were chosen to be rich in hits. Some 4.6% of all compounds tested hit in one or more screens of this group.
UCH37 DUB inh = inhibitors of human deubiquitinating enzyme UCH37; AID 588478; purified proteasome/UCH37, Ub-AMC cleavage fluorescence; Q9Y5K5; inhibition, % (concentration not given with the values); 330,000 compounds, 0.33% hits;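 active = mean inhibition over replicate wells above about 20%, limit read from the data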;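 note: 0% = compound-free wells with enzyme and 100% = wells lacking proteasome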
Target sequence (Q9Y5K5 whole entry, looked up): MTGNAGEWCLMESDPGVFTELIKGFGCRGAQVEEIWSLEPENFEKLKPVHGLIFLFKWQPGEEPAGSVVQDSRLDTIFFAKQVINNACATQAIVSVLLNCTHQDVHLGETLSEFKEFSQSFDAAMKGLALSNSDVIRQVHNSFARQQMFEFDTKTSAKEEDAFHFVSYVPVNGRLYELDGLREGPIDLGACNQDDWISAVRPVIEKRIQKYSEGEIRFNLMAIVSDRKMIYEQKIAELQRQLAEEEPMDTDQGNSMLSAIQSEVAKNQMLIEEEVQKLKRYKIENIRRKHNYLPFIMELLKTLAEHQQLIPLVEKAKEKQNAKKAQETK
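Material: Human UCH37 enzyme supplied as purified proteasome complex | Schedule: 30 min preincubation with enzyme, 25 min cleavage at room temperature | Detection: AMC fluorescence 355/460 nm | Measure: % inhibition of Ub-AMC cleavage fluorescence | Controls: Wells without proteasome as full block, compound-free enzyme plus substrate as uninhibited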
M18AAP inhibitor = PfM18AAP enzyme inhibition; 290,000 compounds, 1.2% hits; recombinant PfM18AAP, H-Glu-NHMec fluorogenic cleavage; inhibition, % at 7.35 µM;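 active = inhibition above the campaign mean inhibition over all tested compounds plus 3 SD, cut at about 28% in these data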;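 note: 0% = plate median of test compound wells and 100% = 2 mM ZnCl2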
HDAC3 inhib = blocks human histone deacetylase 3; inhibition, % at 8.3 µM; O15379; 320,000 compounds, 0.15% hits; recombinant HDAC3, fluorogenic peptide/trypsin coupled, fluorescence; in the data active = inhibition above about 26%, passing the limit was not always enough; inconclusive = no clear call, values can overlap the other calls
FAS TE block = inhibitors of human fatty acid synthase thioesterase domain | inhibition, % at 15 µM | recombinant FAS-TE, OMFH fluorogenic substrate, fluorescence endpoint | 360,000 compounds, 0.67% hits;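 active = compounds whose normalised, plate-corrected inhibition of enzyme fluorescence in the single-dose primary screen is 50% or more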;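 note: 0% = DMSO with enzyme and 100% = substrate without enzyme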
ALR H2O2 inh = inhibitors of human sulfhydryl oxidase ALR. purified ALR, DTT oxidation, H2O2 HRP-luminol luminescence. inhibition, % (test concentration not listed). 290,000 compounds, 3.8% hits. AID 485317;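 active = mean replicate inhibition above about 79%, with every replicate also reaching it, limit read from the data; inconclusive = only one of the two criteria met; inactive = mean below limit and not every replicate reaching it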
Rtt109 Vps75 = inhibitors of Candida albicans Rtt109/Vps75 histone acetyltransferase; Q5AAJ8; purified Rtt109/Vps75, ThioGlo CoA-SH fluorescence, 4 h; inhibition, % at 34.9 µM; 330,000 compounds, 0.16% hits;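 active = inhibition of at least 50% in every replicate; inconclusive = best replicate reaches 50% inhibition but some replicates fall short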
Target sequence (Q5AAJ8 whole entry, looked up): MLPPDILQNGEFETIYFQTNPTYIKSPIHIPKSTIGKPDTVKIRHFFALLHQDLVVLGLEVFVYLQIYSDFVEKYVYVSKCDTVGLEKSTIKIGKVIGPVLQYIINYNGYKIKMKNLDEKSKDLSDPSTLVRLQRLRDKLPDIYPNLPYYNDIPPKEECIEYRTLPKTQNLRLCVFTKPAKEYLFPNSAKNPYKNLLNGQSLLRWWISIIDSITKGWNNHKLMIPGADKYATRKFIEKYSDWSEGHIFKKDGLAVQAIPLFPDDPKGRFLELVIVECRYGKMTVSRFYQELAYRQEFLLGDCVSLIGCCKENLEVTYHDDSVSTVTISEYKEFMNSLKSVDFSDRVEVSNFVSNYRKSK
Numbers without * were called inactive; i = inactive; u = inconclusive; x = not tested or not shown.

SMILES | UCH37 DUB inh | M18AAP inhibitor | HDAC3 inhib | FAS TE block | ALR H2O2 inh | Rtt109 Vps75
Cn1c(=O)c2nnn(N=C(c3ccccc3)C3CC3)c2n(C)c1=O | 34* | x | x | x | x | x
CCCS(=O)(=O)N1CCN=C1SCc1cccc2ccccc12 | 5 | -2 | -2 | 9 | 99* | 0
CCN1CCC(N2CCN(c3ccc(F)cc3)CC2)CC1 | 4 | 0 | -1 | -4 | 97* | 5
COc1ccc(NCC(O)Cn2cnc3c2c(=O)n(C)c(=O)n3C)cc1 (stereo unspecified) | 4 | 6 | -20 | -8 | 98* | 7
Cc1ccc(C(=O)NN=Cc2cccc(OC(=O)/C=C/c3ccco3)c2)cn1 | 2 | x | x | x | x | x
COC(=O)c1ccc(CSc2nc3scc(-c4cccs4)c3c(=O)[nH]2)o1 | 0 | -3 | 42* | 7 | -14 | 5
CCCCNC(=O)c1onc(CSc2ccc(C)c(C)c2)c1C(=O)O | 1 | 2 | 3 | -6 | 98* | 4
Cc1cc(NN=Cc2c[nH]c3ccccc23)c2ccccc2n1 | -22 | x | x | x | x | x
N#Cc1sc2nc(N3CCCCC3)c3c(c2c1N)CCCC3 | -16 | 4 | -4 | 28 | 98* | -22
Cc1ccc2nc(NC(=O)C3CCCN(S(=O)(=O)c4cnc[nH]4)C3)sc2c1 (stereo unspecified) | -3 | -10 | -3 | -32 | 43 | -2
Cc1cccc(C)c1Nc1c(-c2ccsc2)nc2ncccn12 | 3 | -2 | 1 | -5 | 98* | 11
CCOc1ccccc1NC(=O)CSc1nc2c(c(=O)n1C)SC(C)C2 (stereo unspecified) | 6 | 4 | -5 | -1 | 25 | 5
CCCS(=O)(=O)c1nnnn1-c1cccc(OC)c1 | 8 | -37 | 3 | 24 | 98* | 17
Cc1cccc(OCC(=O)ON=C(N)c2ccccn2)c1 | 0 | x | x | x | x | x
O=C(O)CC1SC(NN=Cc2ccc(Br)cc2)NC1=O (stereo unspecified) | 11 | x | x | x | x | x
COC(=O)c1c(NC(=O)Nc2ccc(Cl)cc2)sc(C)c1C | -17 | 13 | -2 | -6 | 1 | -1
CCN(CC)c1ccc(/C=N/N2CCOCC2)cc1 | x | 5 | 10 | 0 | 99* | 12
COc1cc(/C=N/N(C)C)cc(Br)c1O | x | 12 | 4 | -1 | x | 31
O=C(N/C(=C/c1ccco1)C(=O)N1CCCCCC1)c1cccs1 | 6 | 4 | 1 | -1 | 97* | -14
O=C(Cc1ccccc1)Nc1ccc(N2CCCCC2)cc1 | 5 | 0 | -6 | -6 | 6 | 17
CCCNC(=O)C(Cc1ccccc1)NS(=O)(=O)c1ccc2c(c1)CCC(=O)N2 (stereo unspecified) | -1 | -2 | -1 | -4 | 84* | -4
O=C(NN=Cc1ccc2c(c1)OCO2)C(=O)Nc1cccc(Cl)c1 | -9 | x | x | x | x | x
COCCCn1c(=C(C#N)C(=O)Nc2ccc(C(=O)O)cc2)sc(=Cc2cccc(OC)c2OC)c1=O | 9 | x | x | x | x | x
c1ccc(NNC2=NCCCCC2)cc1 | x | 12 | -4 | -6 | 99* | -7
O=C(CC=NOCc1ccc(Cl)cc1)c1cnc(-c2ccccc2)s1 | 3 | x | x | x | x | x
SMILES | UCH37 DUB inh | M18AAP inhibitor | HDAC3 inhib | FAS TE block | ALR H2O2 inh | Rtt109 Vps75
O=[N+]([O-])c1ccc(O)c(C=NNC(=S)Nc2ccc(Cl)cc2Cl)c1 | 2 | x | x | x | x | x
C/C(=N\NC(=S)Nc1ccc(F)cc1)C1CC1 | x | 18 | -3 | -6 | 98* | 7
O=[N+]([O-])c1ccccc1/C=C\C=NN1CCN(c2ccccc2)CC1 | 4 | x | x | x | x | x
CCOC(=O)C(C(C)=O)c1c(Br)c(O)c(O)c2c(C(=O)c3ccc(C)cc3)coc12 (stereo unspecified) | 3 | 47* | 1 | 22 | -7 | -3
Cc1cc(O)c(NC(=O)c2ccc(Br)o2)cc1C | -1 | 18 | 3 | -2 | 2 | 3
Cc1ccc(/C=c2\sc3n(c2=O)CN(c2ccc(Br)cc2)CN=3)o1 | x | 29* | 7 | 18 | -9 | 23
CN(C)c1cccc(C(=O)NCc2ccccc2Cl)c1 | -19 | 0 | -12 | -6 | 11 | -11
Cc1ccc(C(=O)CSC2=C(C#N)C(c3ccco3)C3=C(CCCC3=O)N2)cc1 (stereo unspecified) | 2 | 20 | 4 | 17 | 99* | -12
Cc1ccc(CNc2ccc(N3CCOCC3)cc2)cc1 | x | -13 | -2 | -4 | 99* | 2
Cn1nnc2c[n+](CC(=O)c3ccc4ccccc4c3)cc(Br)c21 | 10 | 1 | 2 | -1 | 4 | 6
COC(=O)c1ccc(N2C(=O)CC(SCC(=O)Nc3ccc(OC)cc3)C2=O)cc1 (stereo unspecified) | 5 | -11 | -1 | -8 | x | 94*
COc1ccc2nc(C)cc(SCC(=O)NN=Cc3ccccc3)c2c1 | 0 | x | x | x | x | x
O=C(O)c1ccc(N/N=C/C=C/c2ccccc2[N+](=O)[O-])cc1 | x | 41* | 4 | -4 | x | -6
O=C(COc1ccccc1)Nc1nnc(-c2ccco2)o1 | 0 | 0 | -2 | -5 | u | 11
COc1cccc(-c2nc(CS(=O)(=O)CC(=O)Nc3ccccc3C)c(C)o2)c1 | 0 | 3 | 4 | -2 | -2 | 24
Cc1ccc(-n2c(C)n[nH]c2=S)cc1C | 6 | 25 | 9 | -10 | x | 14
Cc1cc(C(=O)C(=O)O)c(C)n1-c1ccc(Cl)c(Cl)c1 | 3 | -4 | 21 | -2 | 95* | 4
CCN(CC)S(=O)(=O)c1ccc(N2CCOCC2)c(NC(=O)c2cccc3c(=O)c(C)c(-c4ccccc4)oc23)c1 | -28 | x | 12 | 36 | -7 | 14
Cc1ccc(CNC(=O)C(Cc2ccccc2)NS(=O)(=O)c2ccc3c(c2)CCC(=O)N3)cc1 (stereo unspecified) | 5 | 2 | 5 | 6 | -7 | -12
CN(C)C=NS(=O)(=O)c1cccn1-c1ncc(C(F)(F)F)cc1Cl | 3 | x | x | x | x | x
CC(C)N(C(=O)C[n+]1ccc(C=NO)cc1)C(C)C | 4 | x | x | x | x | x
Cc1ccc(-c2nnc(Nc3ccc(O)cc3)c3ccccc23)cc1S(=O)(=O)NCCO | 8 | -1 | 0 | 2 | 97* | 2
COc1cc(C=NNC(=O)c2ccncc2)ccc1Oc1ccc([N+](=O)[O-])cn1 | 7 | x | x | x | x | x
Cc1nn(C)cc1C(=O)NNC(=S)Nc1ccccc1 | 0 | 14 | 2 | -12 | 88* | -5
COCCn1c(SCC(=O)Nc2ccc(C(C)=O)cc2)nc2c([nH]c3ccccc32)c1=O | x | 2 | -5 | -8 | 98* | 2
SMILES | UCH37 DUB inh | M18AAP inhibitor | HDAC3 inhib | FAS TE block | ALR H2O2 inh | Rtt109 Vps75
c1ccc(Nc2nc(CSc3ncn[nH]3)cs2)cc1 | 1 | 60* | 15 | -36 | 94* | 4
O=C(Nc1ccc2[nH]c(=S)sc2c1)Nc1ccccc1F | 11 | -4 | 5 | 2 | x | 2
CCN(CC)c1ccc(C(=O)NN=C(C)c2cccc(OC)c2)cc1 | 6 | x | x | x | x | x
O=C(NC(=S)N1CCN(c2ccc(O)cc2)CC1)c1cccs1 | 6 | 31* | x | -4 | 99* | 15
CCCCNC(=O)c1onc(CSc2ccc(F)c(F)c2)c1C(=O)O | -1 | 0 | 1 | -8 | 43 | 0
CCOc1ccc(CNC(=S)NN=Cc2ccc([N+](=O)[O-])cc2)cc1 | 3 | x | x | x | x | x
